One may read the inhibition as how much of the control response was suppressed. One may read the IC50 as the midpoint of a concentration-inhibition curve.

From ChEMBL document CHEMBL6083223, “Development of di-arylated 1,2,4-triazole-based derivatives as therapeutic agents against breast cancer: synthesis and biological evaluation” (RSC Med Chem, 2024) come the findings set out here.

Assay [1] concerns MDA-MB-231. Kind of assay: Antiproliferative activity against human MDA-MB-231 cells assessed as inhibition of cell growth at 10 uM incubated for 48 hrs by MTT assay. Type of assay: functional. The gist of the method:
(§1)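 Single-concentration screen: cells (ATCC; 37 °C, 5% CO₂) seeded at 4 × 10⁴ per well, adhered overnight, then treated 48 h at 10 μM. Medium removed, MTT (2.5 mg mL⁻¹) added for 4 h, formazan dissolved in DMSO, absorbance read at 570 nm; percent inhibition versus untreated cells.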

Assay [2] concerns MCF7. As to the kind of experiment: Antiproliferative activity against human MCF7 cells assessed as inhibition of cell growth at 10 uM incubated for 48 hrs by MTT assay. Format: functional. The gist of the method:
as §1
For orientation: Tetrazolium dyes change colour on reduction, which living cells bring about.

The subject of assay [3] is ZR-75-1. Kind of assay: Antiproliferative activity against human ZR-75-1 cells assessed as inhibition of cell growth at 10 uM incubated for 48 hrs by MTT assay. Type of assay: functional. The essentials:
as §1

The test system of assay [4] is MDA-MB-231. As to the kind of experiment: Antiproliferative activity against human MDA-MB-231 cells assessed as inhibition of cell growth incubated for 48 hrs by MTT assay. Type of assay: functional, cell-based. Particulars: MDA-MB-231, 48 h.
Assay [5] concerns MCF7. As to the kind of experiment: Antiproliferative activity against human MCF7 cells assessed as inhibition of cell growth incubated for 48 hrs by MTT assay. Particulars: MCF7, 48 h. Format: functional, cell-based. The gist of the method:
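MCF-7 exposed 48 h to 0.625, 1.25, 2.5, 5, 10, 20 and 40 μM. MTT (2.5 mg mL⁻¹) added for 4 h, medium removed, formazan solubilized in DMSO, absorbance at 570 nm; percent growth inhibition calculated and IC50 derived.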

Assay [6] relates to ZR-75-1. As to the kind of experiment: Antiproliferative activity against human ZR-75-1 cells assessed as inhibition of cell growth incubated for 48 hrs by MTT assay. Format: functional, cell-based. Particulars: ZR-75-1, 48 h.

With `COc1cccc(-c2ncn(-c3cc(OC)c(OC)c(OC)c3)n2)c1`, the inhibition at 10 µM in the assay on MDA-MB-231 [1] and with MCF7 [2] was 16.4% each time.
Regarding `COc1cc(-n2cnc(-c3ccc(F)c(F)c3)n2)cc(OC)c1OC`, the inhibition at 10 µM in the assay with MDA-MB-231 [1] is 23.4%; in the assay on MCF7 [2], 23.3%.
The like results for `COc1ccc(-n2cnc(-c3cccc(C(F)(F)F)c3)n2)cc1OC` were, in that order, 12.8% and 18.4%.
Taken in the same sequence, the figures for `c1cc2c(cc1-c1ncn(-c3ccc4c(c3)OCO4)n1)OCO2` were 17.1% and 8.99%.
For `COc1cc(-n2cnc(-c3cccc(C(F)(F)F)c3)n2)cc(OC)c1OC`, the inhibition at 10 µM in the assay with MDA-MB-231 [1] was 5.77%; in the assay with MCF7 [2] it was 48.6%; in the assay with ZR-75-1 [3], 2.39%. Further, the IC50 worked out at 94 µM in the assay with MDA-MB-231 [4], 11 µM in the assay on MCF7 [5] and 98 µM in the assay with ZR-75-1 [6].
In the case of `COc1cc(-n2cnc(-c3cccc4ccccc34)n2)cc(OC)c1OC`, the inhibition at 10 µM came out at 22.6% with MDA-MB-231 [1] and 13.4% with MCF7 [2].
For the compound `COc1ccc(-n2cnc(-c3ccc(Cl)cc3)n2)cc1OC`, the inhibition at 10 µM in the assay on MDA-MB-231 [1] worked out at 0%; in the assay on MCF7 [2], 9.2%; in the assay on ZR-75-1 [3] it was 0%.
For `COc1cc(-n2cnc(-c3cccc(C=O)c3)n2)cc(OC)c1OC`, the inhibition at 10 µM was 22.6% in the assay with MDA-MB-231 [1] and 13.4% with MCF7 [2].
Taken in the same sequence, the figures for `COc1cc(-n2cnc(-c3ccc(F)cc3)n2)cc(OC)c1OC` were 23.1% and 20.2%.
Taken in the same sequence, the figures for `COc1ccc(-n2cnc(-c3ccc(C(F)(F)F)cc3)n2)cc1OC` were 15.8% and 21.3%.
On to `COc1cc(-n2cnc(-c3cccc(N)c3)n2)cc(OC)c1OC`, for which the inhibition at 10 µM in the assay with MDA-MB-231 [1] turned out to be 22.7%; in the assay with MCF7 [2], 57.6%; in the assay on ZR-75-1 [3], 12.1%. In addition, the concentration for half-maximal inhibition (IC50) with MDA-MB-231 [4] came to 21 µM; in the assay with MCF7 [5], 5.7 µM; in the assay with ZR-75-1 [6], 71 µM.
